In article PMC2217063 (The Journal of General Physiology, 1997):
Values joined by “and” are separate entries in the source; they are usually repeats but may differ in a detail not shown here. Identical values can stand only once. Like-named read-outs stand apart in the source and are kept apart here. Blank lines part the entries; values can stand above or below the molecule they belong to.

Legend:
[1] = test system: Na,K-ATPase; details: 0°C, different method; ref Klodos and Nørby, 1987; cited from earlier work
[2] = molecular target: T1, Na,K-ATPase (Canis lupus familiaris, UniProt P50997); type: biochemical, dog
[3] = molecular target: T1, Na,K-ATPase; assay: K- and ADP-chases of the phosphointermediate; type: biochemical, dog; details: for ratio of interconversion rate constants, k12/k21: twin 2-pool model
[4] = molecular target: T1, Na,K-ATPase; assay: Na-ATPase activity and rate constant of blank chase at 4, 17 and 27°C; type: biochemical, dog; details: both Na-ATPase activity and rate constant of blank chase
Method in brief: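 Na-ATPase measured without K+ in imidazole MOPS with Na3EGTA and NaNO3 at 40 or 400 mM, started with ATP, 4 mM final. Rate constant taken from the blank chase: decay of [γ-32P]phosphoenzyme after labelling stops, with a chase lacking ADP and K+. Both run at 4, 17 and 27°C.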

[5] = molecular target: T1, Na,K-ATPase; assay: Na,K-ATPase activity at 37°C with different anions; type: biochemical, dog; details: 400 mM vs 40 mM
Method in brief: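 Enzyme purified from outer-medulla microsomes. […] Salts: 40 mM Na+/8 mM K+/3.5 mM Mg2+ or 400 mM Na+/80 mM K+/10 mM Mg2+. Preincubated 20 min at 37°C; started with ATP, 4 mM final.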

[6] = 500 mM Na^+, no replacement cation, nitrate, 4°C, enzyme prep. A
[7] = 45 mM Na^+, replacement cation to a sum of 500 mM, nitrate, 4°C, prep. A
[8] = 200 mM Na^+, replacement cation to a sum of 500 mM, nitrate, 4°C, prep. B

- k(off), rate constant of dissociation of ATP from ATP·E1 [2, 6]: 1.1 ± 0.10 s⁻¹ and 1.3 ± 0.20 s⁻¹
- k off, rate constant of dissociation of ATP, range over all media of Table III ([2]; 45-500 mM Na^+, 4°C, no correlation with [Na^+]): 0.7 to 1.9 s⁻¹
Structure (SMILES): Nc1ncnc2c1ncn2[C@@H]1O[C@H](COP(=O)(O)OP(=O)(O)OP(=O)(O)O)[C@@H](O)[C@H]1O [ATP, reference compound]
- rate constant of dissociation of ATP [1]: 1.5 to 3.5 s⁻¹

- E1P (amount of K-resistant E1P) [2, 7]: 68%
- E1P (amount of K-resistant E1P) [2, 8]: 56%
Structure (SMILES): CCN(CC)CC [Et3N^+, triethylamine]

- E1P (amount of K-resistant E1P) ([2]; 45 mM Na^+, replacement cation to a sum of 500 mM, nitrate, 4°C, prep. C): 80%
- E1P (amount of K-resistant E1P) ([2]; 200 mM Na^+, replacement cation to a sum of 500 mM, nitrate, 4°C, prep. C): 79%
Structure (SMILES): CNC[C@H](O)[C@@H](O)[C@H](O)[C@H](O)CO [NMG^+, N-methylglucamine]

- effect on interconversion rate constants ([3]; 240 mM NaNO3 vs 30 mM NaNO3 plus 210 mM TrisNO3, 4°C): not affected significantly
- K(internal) = [ADP·E1P]/[ATP·E1] ([2]; 45 mM Na^+): ~2
- K int in 45 mM Na^+ relative to 200 mM Na^+ in each medium ([2]; 45 mM vs 200 mM Na^+): 2.1–2.5 fold
- K int = [ADP·E1P]/[ATP·E1] ([2]; 200 mM Na^+): 0.5–1.4
- K int = [ADP·E1P]/[ATP·E1] ([2]; 500 mM Na^+): 0.1–0.3
- K(internal) = [ADP·E1P]/[ATP·E1] ([2]; 500 mM Na^+): ~0.2
- E1P (amount of K-resistant E1P) [2, 6]: 95%
Structure (SMILES): [Na+] [Na^+]

- effect on Na,K-ATPase activity of increasing the salt concentration to 400 mM [5]: no effect
Structure (SMILES): CC(=O)O [acetate]

- effect on Na,K-ATPase activity of increasing the salt concentration to 400 mM [5]: no effect
Structure (SMILES): Cl [chloride]

Further lines, the molecule ahead of its results:

Structure (SMILES): N=C(N)NCCC[C@H](N)C(=O)O [Arg^+, arginine^+]
- E1P (amount of K-resistant E1P) [2, 7]: 97%
- E1P (amount of K-resistant E1P) [2, 8]: 97%

Structure (SMILES): [Cl-].[Na+] [NaCl]
- ratio of interconversion rate constants, k12/k21 ([3]; 160 mM NaCl, 4°C): > 5
- ratio of interconversion rate constants, k12/k21 ([3]; 600 mM NaCl, 4°C): 0.25

Structure (SMILES): O=[N+]([O-])[O-].[Na+] [NaNO3]
- activation energy (ΔH) in 400 mM relative to 40 mM NaNO3 [4]: 1.3 fold
- effect on rate constant of dephosphorylation in a blank chase ([3]; 4°C, concentration increased from 40 to 400 mM): inhibited dephosphorylation

Structure (SMILES): O=[N+]([O-])O [nitrate]
- amount of E1P in nitrate relative to acetate ([3]; 30 mM Na^+, 250 mM Lys^+): sevenfold larger
- initial amount of E1P ([3]; 280 mM anion, 30 mM Na^+, 250 mM lysine^+, 4°C, 2-pool model): 36%
